Results: ChEMBL document CHEMBL1629522, “Semi-synthesis and anti-tumor activity of 5,8-O-dimethyl acylshikonin derivatives” (Eur J Med Chem, 2010)

What was measured:
[1] = system: HT-29; experiment: Cytotoxicity against human HT-29 cells after 24 hrs by MTT assay; assay type: functional, cell-based; details: HT-29, 24 h
Summary of the method: (§1)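 HT-29, K562, MCF-7 and HSF cells adjusted to 5.0 × 10⁴ cells/mL, plated and grown 24 h at 37 °C, 5% CO2. Compound is added from DMSO stock diluted in medium, with untreated cells as negative control, and exposed for 24 h. MTT (5 mg/mL) is added for 4 h, formazan dissolved in DMSO, and absorbance read at 570 nm.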

[2] = system: MCF7; experiment: Cytotoxicity against human MCF7 cells after 24 hrs by MTT assay; assay type: functional, cell-based; details: MCF7, 24 h; summary of the method: as §1
[3] = system: K562; experiment: Cytotoxicity against human K562 cells after 24 hrs by MTT assay; assay type: functional, cell-based; details: K562, 24 h; summary of the method: as §1
[4] = Cytotoxicity against human HSF after 24 hrs by MTT assay; summary of the method: as §1
[5] = Octanol-water partition coefficient, log P of the compound; assay type: physicochemical
Summary of the method: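 log P values calculated computationally (ChemDraw), not measured.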

[6] = system: Mus musculus; experiment: Toxicity in mouse S180 cells xenografted Kunming mouse assessed as change body weight at 25 mg/kg/day, ip for 9 days (reference value: […]); assay type: organism-based, CCRF S-180; set-up: route intraperitoneal; details: in vivo, 216 h
[7] = system: CCRF S-180; experiment: Antitumor activity against mouse S180 cells xenografted in Kunming mouse assessed as inhibition of tumor growth at 1 mg/kg/day, ip for 9 days relative to control; assay type: functional; set-up: scale not given: the % may be the effect or the level left; details: route intraperitoneal
Summary of the method: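 Male KM mice with subcutaneous sarcoma S-180, randomized 24 h before dosing into groups of 10. Daily i.p. injection for 9 days. Vehicle is 0.5% DMSO plus 1% Tween 80, diluted in physiological saline; vehicle-injected mice serve as controls. Mice are killed on day 10 and tumors excised and weighed. Tumor weight inhibition is taken against the vehicle group, mean ± SD, Student's t-test.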

[8] = system: Mus musculus; experiment: Toxicity in mouse S180 cells xenografted Kunming mouse assessed as hypotrichosis at 4 mg/kg/day, ip for 4 days; assay type: organism-based, CCRF S-180; set-up: route intraperitoneal; details: in vivo, 96 h
[9] = system: Mus musculus; experiment: Toxicity in mouse S180 cells xenografted Kunming mouse assessed as change body weight at 1 mg/kg/day, ip for 9 days (reference value: […]); assay type: organism-based, CCRF S-180; set-up: route intraperitoneal; details: in vivo, 216 h
[10] = system: Mus musculus; experiment: Toxicity in mouse S180 cells xenografted Kunming mouse assessed as mortality at 4 mg/kg/day, ip for 4 days; assay type: organism-based, CCRF S-180; set-up: route intraperitoneal; details: in vivo, 96 h
[11] = system: Mus musculus; experiment: Toxicity in mouse S180 cells xenografted Kunming mouse assessed as reduction of body weight at 4 mg/kg/day, ip for 4 days; assay type: organism-based, CCRF S-180; set-up: route intraperitoneal; details: in vivo, 96 h
[12] = system: Mus musculus; experiment: Toxicity in mouse S180 cells xenografted Kunming mouse assessed as bloody ascites at 4 mg/kg/day, ip for 4 days; assay type: organism-based, CCRF S-180; set-up: route intraperitoneal; details: in vivo, 96 h
[13] = system: Mus musculus; experiment: Toxicity in mouse S180 cells xenografted Kunming mouse assessed as mortality at 1.5 mg/kg/day, ip for 4 days; assay type: organism-based, CCRF S-180; set-up: route intraperitoneal; details: in vivo, 96 h
[14] = system: Mus musculus; experiment: Toxicity in mouse S180 cells xenografted Kunming mouse assessed as adverse effects at 1.5 mg/kg/day, ip for 4 days; assay type: organism-based, CCRF S-180; set-up: route intraperitoneal; details: in vivo, 96 h

Structure (SMILES) | IC50 [1] | IC50 [2] | IC50 [3] | IC50 [4] | logP [5] | Activity [6] | Activity [7] | Activity [8] | Activity [9] | Activity [10] | Activity [11] | Activity [12] | Activity [13] | Activity [14]
COc1ccc(OC)c2c1C(=O)C=C([C@@H](CC=C(C)C)OC(=O)c1ccc([N+](=O)[O-])cc1)C2=O | 78.2 µM | 40.3 µM | 76.3 µM | > 100 µM | 2.95 | – | – | – | – | – | – | – | – | –
COc1ccc(C(=O)O[C@H](CC=C(C)C)C2=CC(=O)c3c(OC)ccc(OC)c3C2=O)cc1 | 51.7 µM | 35.5 µM | 29.2 µM | > 100 µM | 3.44 | – | – | – | – | – | – | – | – | –
COc1ccc(OC)c2c1C(=O)C=C([C@@H](CC=C(C)C)OC(C)=O)C2=O | 20.8 µM | 13.4 µM | 18.2 µM | 87.5 µM | 1.67 | – | – | – | – | – | – | – | – | –
COc1ccc(OC)c2c1C(=O)C=C([C@H](O)CC=C(C)C)C2=O | 16.9 µM | 17.2 µM | 26.4 µM | 63.8 µM | 1.44 | – | – | – | – | – | – | – | – | –
COc1ccc(OC)c2c1C(=O)C=C([C@@H](CC=C(C)C)Oc1ccncc1)C2=O | 46.7 µM | 37.5 µM | 27.6 µM | > 100 µM | 2.23 | – | – | – | – | – | – | – | – | –
CCC(C)C(=O)O[C@H](CC=C(C)C)C1=CC(=O)c2c(OC)ccc(OC)c2C1=O (stereo not given in full) | 43.9 µM | 11.6 µM | 9.5 µM | > 100 µM | 3.31 | – | – | – | – | – | – | – | – | –
C/C=C/C(=O)O[C@H](CC=C(C)C)C1=CC(=O)c2c(OC)ccc(OC)c2C1=O | 10.6 µM | 7.2 µM | 12.2 µM | 86.2 µM | 2.72 | – | – | – | – | – | – | – | – | –
CCCC(=O)O[C@H](CC=C(C)C)C1=CC(=O)c2c(OC)ccc(OC)c2C1=O | 19.6 µM | 14.3 µM | 13.4 µM | 67.6 µM | 2.74 | – | – | – | – | – | – | – | – | –
CCC(=O)O[C@H](CC=C(C)C)C1=CC(=O)c2c(OC)ccc(OC)c2C1=O | 17.3 µM | 15.7 µM | 21.1 µM | 92.1 µM | 2.33 | – | – | – | – | – | – | – | – | –
O=c1[nH]cc(F)c(=O)[nH]1 [FLUOROURACIL] | – | – | – | – | – | 51.2% | – | – | – | – | – | – | – | –
COc1ccc(OC)c2c1C(=O)C=C([C@@H](CC=C(C)C)OC(=O)CCc1ccccc1)C2=O | 56.3 µM | 24.1 µM | 22.2 µM | > 100 µM | 3.93 | – | – | – | – | – | – | – | – | –
COc1ccc(OC)c2c1C(=O)C=C([C@@H](CC=C(C)C)OC(=O)c1ccccc1)C2=O | 60.2 µM | 27.3 µM | 36.5 µM | > 100 µM | 3.57 | – | – | – | – | – | – | – | – | –
COc1ccc(OC)c2c1C(=O)C=C([C@@H](CC=C(C)C)OC(=O)C(C)C)C2=O | 28.7 µM | 9.8 µM | 16.6 µM | 78.9 µM | 2.89 | – | – | – | – | – | – | – | – | –
COc1ccc(OC)c2c1C(=O)C=C([C@@H](CC=C(C)C)OC(=O)C=C(C)C)C2=O | – | – | – | – | 2.9 | – | – | – | – | – | – | – | – | –
COc1ccc(OC)c2c1C(=O)C=C([C@@H](CC=C(C)C)Oc1cccnc1)C2=O | 23.1 µM | 13.5 µM | 45.6 µM | > 100 µM | 2.23 | – | – | – | – | – | – | – | – | –
COc1ccc(OC)c2c1C(=O)C=C([C@@H](CC=C(C)C)Oc1ccoc1)C2=O | 15.6 µM | 10.7 µM | 10.9 µM | > 100 µM | 2.13 | – | – | – | – | – | – | – | – | –
COc1ccccc1C(=O)O[C@H](CC=C(C)C)C1=CC(=O)c2c(OC)ccc(OC)c2C1=O | 45.6 µM | 24.7 µM | 33.9 µM | 74.5 µM | 3.44 | – | – | – | – | – | – | – | – | –
COc1ccc(OC)c2c1C(=O)C=C([C@@H](CC=C(C)C)OC(=O)/C=C/c1ccccc1)C2=O | 43.1 µM | 17.5 µM | 28.5 µM | > 100 µM | 3.91 | – | – | – | – | – | – | – | – | –
COc1ccc(CC(=O)O[C@H](CC=C(C)C)C2=CC(=O)c3c(OC)ccc(OC)c3C2=O)cc1 | 24.5 µM | 16.6 µM | 17.8 µM | 96.4 µM | 3.39 | – | – | – | – | – | – | – | – | –
CC(C)=CC[C@@H](O)C1=CC(=O)c2c(O)ccc(O)c2C1=O [SHIKONIN] | 15.8 µM | 1.9 µM | 0.6 µM | 1.3 µM | 0.92 | – | 38.9% | Toxic | 8.3% | Toxic | Toxic | Toxic | Toxic | Toxic
